Results gathered from unrelated publications.
Compare with care: the assays were run in different laboratories.
ALOX5: Polyunsaturated fatty acid 5-lipoxygenase (ALOX5, Homo sapiens, UniProt P09917)
HTR1D: 5-hydroxytryptamine receptor 1D (HTR1D, Homo sapiens, UniProt P28221)
Dipeptidyl peptidase 8: Dipeptidyl peptidase 8 (Homo sapiens, UniProt Q6V1X1)

Structure (SMILES)	target	read-out	action	technique	setting	quantity	value
COC[C@H]1OC(=O)c2coc3c2[C@@]1(C)C1=C(C3=O)[C@@H]2CCC(=O)[C@@]2(C)C[C@H]1OC(C)=O	TGF-beta receptor type-2 (TGFBR2, Homo sapiens, UniProt P37173)	cell-free assay	–	competition with immobilised ligand	–	Kd	> 10 µM
O=C(CCCCCCNC(=O)c1cnc(N(c2ccccc2)c2ccccc2)nc1)NO	ATP-dependent translocase ABCB1 (ABCB1, Homo sapiens, UniProt P08183)	ATPase activity	activator	–	cell membranes	EC50	~7.5 µM
COc1cc(Nc2ncc(F)c(Nc3ccc4c(n3)NC(=O)C(C)(C)O4)n2)cc(OC)c1OC	ALOX5	enzyme activity	inhibitor	–	–	IC50	5.01 µM
COc1ccc(C(=O)CCN2CCN(c3ccccc3OC)CC2)cc1	HTR1D	ligand displacement	–	radioligand	–	Ki	0.062 µM
O=C(NO)c1ccccc1	Histone deacetylase 6, CD2 (hdac6, Danio rerio, UniProt F8W4B7)	enzyme activity	inhibitor	fluorescence	–	IC50	3.42 µM
Cc1cccc(N2CCN(Cc3coc4ccc(Cl)cc4c3=O)CC2)c1C	HTR1D	ligand displacement	–	radioligand	–	Ki	0.546 µM
CC(C)S[C@@H]1O[C@H](CO)[C@H](O)[C@H](O)[C@H]1O	Beta-galactosidase (lacZ, Escherichia coli K-12, UniProt P00722)	enzyme activity	inhibitor	fluorescence	–	Ki	36 µM
Fc1ccc2onc(C3CCNCC3)c2c1	Sodium-dependent serotonin transporter (Slc6a4, Rattus norvegicus, UniProt P31652)	ligand displacement	–	radioligand	–	Ki	> 10 µM
CCCCCc1cc(O)c2c(c1)OC(C)(CCC=C(C)C)C=C2 (stereo not shown)	ALOX5	enzyme activity in cells	inhibitor	–	–	IC50	1.5 µM
OC(c1ccc(F)cc1)C(F)(F)CCN1CCC(O)(c2ccc(Cl)cc2)CC1 (racemic)	HTR1D	cell-free assay	–	radioligand	–	Ki	4.88 µM
CC(C)C[C@@H]1C(=O)N[C@H]([C@@H](C)O)C(=O)N[C@H](C)[C@@H](C)C(=O)O[C@@H](Cc2ccccc2)C(=O)N(C)[C@@H](C(C)C)C(=O)N2CCC[C@H]2C(=O)N(C)[C@H](Cc2ccccc2)C2=N[C@@H](CS2)C(=O)N[C@H](C)C2=N[C@@H](CS2)C(=O)N1C	Dipeptidyl peptidase 8	enzyme activity	inhibitor	–	–	IC50	16.6 µM
CC(C)Cc1ccc([C@@H](C)C(=O)O)cc1	Histone acetyltransferase KAT2B (KAT2B, Homo sapiens, UniProt Q92831)	enzyme activity	inhibitor	mobility shift	–	IC50	~6000 µM
O=C(CCCN1CCN(c2ccccc2)CC1)c1ccc(F)cc1	HTR1D	ligand displacement	–	radioligand	–	Ki	0.169 µM
CC[C@H]1NC(=O)[C@@H]2CSC(=N2)[C@H](Cc2ccccc2)N(C)C(=O)[C@@H]2CCCN2C(=O)[C@H](C(C)C)N(C)C(=O)[C@H](Cc2ccccc2)OC(=O)[C@H](C)[C@@H](C)NC(=O)[C@@H]([C@@H](C)O)NC(=O)[C@@H](CC(C)C)N(C)C(=O)[C@@H]2CSC1=N2	Dipeptidyl peptidase 8	enzyme activity	inhibitor	–	–	IC50	6.41 µM
CCOc1ccccc1N1CCN(Cc2coc3ccccc3c2=O)CC1	HTR1D	ligand displacement	–	radioligand	–	Ki	0.633 µM
CSCC[C@H](NC(=O)[C@H](Cc1c[nH]c2ccccc12)NC(=O)CNC(=O)[C@H](Cc1ccc(O)cc1)NC(=O)[C@H](C)NC(=O)[C@@H](CCC(=O)O)NC(=O)CN1CCN(CC(=O)O)CCN(CC(=O)O)CCN(CC(=O)O)CC1)C(=O)N[C@@H](CC(=O)O)C(=O)N(C)[C@@H](Cc1ccccc1)C(N)=O	Gastrin/cholecystokinin type B receptor (Rattus norvegicus, UniProt P30553)	ligand displacement	–	radioligand	–	IC50	0.0226 µM
